Source: ChEMBL document CHEMBL3734701, “Synthesis and antibacterial activity of 4″-O-(trans-β-arylacrylamido)carbamoyl azithromycin analogs” (2015)
≈ marks a conversion by molar mass, not a printed value.

Experiments:
Type in all cases: functional
[1] = test system: Staphylococcus aureus; assay: Antibacterial activity against erythromycin-susceptible Staphylococcus aureus ATCC 25923 by broth microdilution method
Summary of the method: (§1)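 Broth microdilution MIC following the NCCL-recommended method. Panel of sensitive and resistant Gram-positive strains: S. pyogenes S2 (erythromycin-susceptible clinical isolate), S. aureus ATCC25923 and S. pneumoniae ATCC49619 (erythromycin-susceptible). Azithromycin and clarithromycin were run alongside as references.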

[2] = test system: Streptococcus pneumoniae; assay: Antibacterial activity against erythromycin-susceptible Streptococcus pneumoniae ATCC 49619 by broth microdilution method; summary of the method: as §1
[3] = test system: Streptococcus pyogenes; assay: Antibacterial activity against clinically isolated erythromycin-susceptible Streptococcus pyogenes S2 by broth microdilution method; summary of the method: as §1
[4] = test system: Staphylococcus aureus; assay: Antibacterial activity against clinically isolated penicillin-resistant Staphylococcus aureus by broth microdilution method
Summary of the method: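 Clinical penicillin-resistant S. aureus isolate, not further characterized, tested in a Gram-positive panel. MIC was measured by broth microdilution following NCCL recommendations, with azithromycin and clarithromycin as references.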

[5] = test system: Staphylococcus aureus; assay: Antibacterial activity against methicillin-susceptible Staphylococcus aureus ATCC 29213 by broth microdilution method
Summary of the method: (§2)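 MICs measured in vitro by broth microdilution following NCCL recommendations, against a Gram-positive panel of sensitive and resistant strains. Azithromycin and clarithromycin were tested alongside as references.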

[6] = test system: Streptococcus pneumoniae; assay: Antibacterial activity against erythromycin-resistant Streptococcus pneumoniae B1 expressing ermB gene by broth microdilution method; summary of the method: as §2
[7] = test system: Streptococcus pneumoniae; assay: Antibacterial activity against erythromycin-resistant Streptococcus pneumoniae A22072 expressing mefA gene by broth microdilution method; summary of the method: as §2
[8] = test system: Streptococcus pneumoniae; assay: Antibacterial activity against erythromycin-resistant Streptococcus pneumoniae AB11 expressing ermB and mefA genes by broth microdilution method; summary of the method: as §2
[9] = test system: Streptococcus pyogenes; assay: Antibacterial activity against clinically isolated erythromycin-resistant Streptococcus pyogenes R2 by broth microdilution method; summary of the method: as §2
[10] = test system: Streptococcus pneumoniae; assay: Potency index, ratio of EMA MIC to test compound MIC for erythromycin-resistant Streptococcus pneumoniae B1 expressing ermB gene
[11] = test system: Streptococcus pneumoniae; assay: Potency index, ratio of AZM MIC to test compound MIC for erythromycin-resistant Streptococcus pneumoniae B1 expressing ermB gene
[12] = test system: Streptococcus pyogenes; assay: Potency index, ratio of EMA MIC to test compound MIC for clinically isolated erythromycin-resistant Streptococcus pyogenes R2
[13] = test system: Streptococcus pyogenes; assay: Potency index, ratio of AZM MIC to test compound MIC for clinically isolated erythromycin-resistant Streptococcus pyogenes R2
[14] = test system: Streptococcus pneumoniae; assay: Potency index, ratio of EMA MIC to test compound MIC for erythromycin-resistant Streptococcus pneumoniae A22072 expressing mefA gene
[15] = test system: Streptococcus pneumoniae; assay: Potency index, ratio of AZM MIC to test compound MIC for erythromycin-resistant Streptococcus pneumoniae A22072 expressing mefA gene

Row | Compound | MIC [1] [µg/mL] | MIC [2] [µg/mL] | MIC [3] [µg/mL] | MIC [4] [µg/mL] | MIC [5] [µg/mL] | MIC [6] [µg/mL] | MIC [7] [µg/mL] | MIC [8] [µg/mL] | MIC [9] [µg/mL] | Ratio [10] | Ratio [11] | Ratio [12] | Ratio [13] | Ratio [14] | Ratio [15]
1 | CC[C@@H]1OC(=O)[C@H](C)[C@@H](O[C@H]2C[C@@](C)(OC)[C@@H](OC(=O)NNC(=O)/C=C/c3cccs3)[C@H](C)O2)[C@@H](C)[C@@H](O[C@@H]2O[C@H](C)C[C@H](N(C)C)[C@H]2O)[C@](C)(O)C[C@@H](C)CN(C)[C@H](C)[C@@H](OC(=O)NCc2ccc(OC)cc2)[C@]1(C)O | 0.5 (≈ 0.452 µM) | 0.25 (≈ 0.226 µM) | 0.25 (≈ 0.226 µM) | 2 (≈ 1.81 µM) | 1 (≈ 0.904 µM) | 0.5 (≈ 0.452 µM) | 0.03 (≈ 0.0271 µM) | 1 (≈ 0.904 µM) | 32 (≈ 28.9 µM) | 256 | 256 | – | – | – | –
2 | CC[C@H]1OC(=O)[C@@H](C)[C@H](O[C@@H]2C[C@](C)(OC)[C@H](OC(=O)NNC(=O)/C=C/c3ccc(Cl)cc3)[C@@H](C)O2)[C@H](C)[C@H](O[C@H]2O[C@@H](C)C[C@@H](N(C)C)[C@@H]2O)[C@@](C)(O)C[C@H](C)CN(C)[C@@H](C)[C@H](OC(=O)NCc2ccc(OC)cc2)[C@@]1(C)O | 0.5 (≈ 0.441 µM) | 0.5 (≈ 0.441 µM) | 0.5 (≈ 0.441 µM) | 2 (≈ 1.76 µM) | 2 (≈ 1.76 µM) | 0.25 (≈ 0.22 µM) | 0.12 (≈ 0.106 µM) | 1 (≈ 0.881 µM) | 4 (≈ 3.52 µM) | 512 | 512 | 32 | 32 | – | –
3 | CC[C@H]1OC(=O)[C@@H](C)[C@H](O[C@H]2C[C@@](C)(OC)[C@@H](OC(=O)NNC(=O)/C=C/c3cccs3)[C@H](C)O2)[C@@H](C)[C@H](O[C@H]2O[C@@H](C)C[C@@H](N(C)C)[C@@H]2O)[C@@](C)(O)C[C@H](C)CN(C)[C@@H](C)[C@@H]2OC(=O)O[C@@]12C | 32 (≈ 33 µM) | 8 (≈ 8.25 µM) | 0.25 (≈ 0.258 µM) | 64 (≈ 66 µM) | 64 (≈ 66 µM) | 2 (≈ 2.06 µM) | 0.015 (≈ 0.0155 µM) | 4 (≈ 4.13 µM) | ≥ 128 | – | – | – | – | 512 | 256
4 | CC[C@H]1OC(=O)[C@@H](C)[C@H](O[C@@H]2C[C@](C)(OC)[C@H](OC(=O)NNC(=O)/C=C/c3ccc(Br)cc3)[C@@H](C)O2)[C@H](C)[C@H](O[C@H]2O[C@@H](C)C[C@@H](N(C)C)[C@@H]2O)[C@@](C)(O)C[C@H](C)CN(C)[C@@H](C)[C@H](OC(=O)NCc2ccc(OC)cc2)[C@@]1(C)O | 1 (≈ 0.848 µM) | 0.25 (≈ 0.212 µM) | 0.5 (≈ 0.424 µM) | 2 (≈ 1.7 µM) | 2 (≈ 1.7 µM) | 0.5 (≈ 0.424 µM) | 0.25 (≈ 0.212 µM) | 1 (≈ 0.848 µM) | 16 (≈ 13.6 µM) | 256 | 256 | – | – | – | –
5 | CC[C@H]1OC(=O)[C@H](C)[C@@H](O[C@H]2C[C@@](C)(OC)[C@@H](O)[C@H](C)O2)[C@H](C)[C@@H](O[C@@H]2O[C@H](C)C[C@H](N(C)C)[C@H]2O)[C@](C)(O)C[C@@H](C)C(=O)[C@H](C)[C@@H](O)[C@]1(C)O [ERYTHROMYCIN] | 0.06 (≈ 0.0818 µM) | 0.03 (≈ 0.0409 µM) | 0.12 (≈ 0.164 µM) | 0.25 (≈ 0.341 µM) | 0.12 (≈ 0.164 µM) | > 128 | 8 (≈ 10.9 µM) | 256 (≈ 349 µM) | ≥ 128 | – | – | – | – | – | –
